Source: ChEMBL document CHEMBL4613298, “GPBAR1 Activation by C6-Substituted Hyodeoxycholane Analogues Protect against Colitis” (ACS Med Chem Lett, 2020)
Activity calls are given as the source filed them. No cut-off for these calls is given here.

How the values were obtained:
[1] = biological target: T1, G-protein coupled bile acid receptor 1 (Homo sapiens) (UniProt Q8TDU6); test: Transactivation of human GPBAR1 receptor expressed in HEK293T cells assessed as maximum receptor activation at 10 uM after 18 hrs by cAMP response element driven renilla-luciferase dual reporter gene assay relative to TLCA; format: functional, cell-based; conditions: HEK-293T
T1 sequence (whole entry): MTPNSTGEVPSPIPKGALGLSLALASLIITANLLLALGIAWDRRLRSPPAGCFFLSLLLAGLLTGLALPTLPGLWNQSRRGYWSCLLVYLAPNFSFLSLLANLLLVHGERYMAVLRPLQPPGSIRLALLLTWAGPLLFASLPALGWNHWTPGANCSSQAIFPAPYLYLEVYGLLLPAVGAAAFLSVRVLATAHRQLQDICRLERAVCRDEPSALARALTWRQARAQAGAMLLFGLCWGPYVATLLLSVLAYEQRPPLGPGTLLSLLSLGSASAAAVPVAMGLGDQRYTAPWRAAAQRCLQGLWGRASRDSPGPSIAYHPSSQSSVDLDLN
Summary of the method: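 HEK-293T cells transfected with GPBAR1 and a CRE-driven luciferase reporter, exposed to compound at 10 μM. Efficacy is maximal CRE transactivation as percent of that caused by TLCA (10 μM). One experiment, triplicate.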

[2] = biological target: T2, Bile acid receptor (Homo sapiens) (UniProt Q96RI1); test: Transactivation of FXR (unknown origin) expressed in HepG2 cells co-expressing pSG5RXR/pGL4.70 assessed as maximum receptor activation at 10 uM after 18 hrs by IR1 driven dual renilla-luciferase reporter gene assay relative to relative to CDCA; format: cell-based
T2 sequence (whole entry): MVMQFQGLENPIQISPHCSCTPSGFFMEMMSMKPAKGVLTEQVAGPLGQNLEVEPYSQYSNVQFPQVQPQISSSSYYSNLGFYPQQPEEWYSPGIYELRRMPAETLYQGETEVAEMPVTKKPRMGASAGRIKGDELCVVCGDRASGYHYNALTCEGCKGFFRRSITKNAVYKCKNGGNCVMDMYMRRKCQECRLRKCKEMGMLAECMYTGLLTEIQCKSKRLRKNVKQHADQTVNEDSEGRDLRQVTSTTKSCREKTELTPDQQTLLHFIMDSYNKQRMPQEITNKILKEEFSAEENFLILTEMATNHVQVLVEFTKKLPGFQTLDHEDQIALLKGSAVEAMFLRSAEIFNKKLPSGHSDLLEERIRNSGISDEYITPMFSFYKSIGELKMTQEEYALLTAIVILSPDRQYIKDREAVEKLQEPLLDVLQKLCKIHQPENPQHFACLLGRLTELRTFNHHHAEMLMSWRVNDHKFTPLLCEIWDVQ
Summary of the method: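 FXR reporter assay in HepG2 cells transfected with FXR and an IR1-driven luciferase reporter, compound at 10 μM. Efficacy is maximal IR1 transactivation relative to CDCA (10 μM). One experiment, triplicate.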

Homo sapiens = organism: Homo sapiens; test: Selectivity index, ratio of transactivation of human GPBAR1 receptor expressed in HEK293T cells assessed as maximum receptor activation at 10 uM to transactivation of human FXR (unknown origin) expressed in HepG2 cells co-expressing pSG5RXR/pGL4.70 assessed as maximum receptor activation at 10 uM; format: cell-based
Summary of the method: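 Ratio of percent activity at GPBAR1 (HEK-293T, CRE-luciferase, 10 μM, vs TLCA 10 μM) to percent activity at FXR (HepG2, IR1-luciferase, 10 μM, vs CDCA 10 μM). Both taken from the same triplicate experiment.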

[3] = Aqueous solubility of compound in pH 7.4 PBS/MeOH at 10 mM after 24 hrs by LC-MS analysis; format: physicochemical; conditions: buffer, pH 7.4, 24 h, 10000 µM
[4] = biological target: T1, G-protein coupled bile acid receptor 1 (Homo sapiens); test: Agonist activity at GPBAR1 receptor in human THP1 cells assessed as reduction in LPS-induced IL-1beta expression at 10 uM after 18 hrs by RT-PCR analysis; format: cell-based; conditions: THP-1
Summary of the method: (§1)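 THP1 monocytic/macrophage cells primed with LPS, then coincubated with or without test agent at 10 μM; expression of cytokine genes (IL-1β, IL-6, TNF-α, IL-10) measured.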

[5] = biological target: T1, G-protein coupled bile acid receptor 1 (Homo sapiens); test: Agonist activity at GPBAR1 receptor in human THP1 cells assessed as reduction in LPS-induced IL-6 expression at 10 uM after 18 hrs by RT-PCR analysis; format: cell-based; conditions: THP-1; summary of the method: as §1
[6] = biological target: T1, G-protein coupled bile acid receptor 1 (Homo sapiens); test: Agonist activity at GPBAR1 receptor in human THP1 cells assessed as reduction in LPS-induced TNFalpha expression at 10 uM after 18 hrs by RT-PCR analysis; format: cell-based; conditions: THP-1; summary of the method: as §1
[7] = biological target: T1, G-protein coupled bile acid receptor 1 (Homo sapiens); test: Agonist activity at GPBAR1 receptor in LPS-stimulated human THP1 cells assessed as increase in IL-10 expression at 10 uM after 18 hrs by RT-PCR analysis; format: cell-based; conditions: THP-1; summary of the method: as §1
Mus musculus [8] = test: Anti-colitis activity in Gpbar1 (+/+) TNBS-induced C57BL/6NCrl mouse model of colitis assessed as decrease in Clinical Disease activity index at 30 mg/kg, po; format: functional, organism-based
Summary of the method: (§2)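 Gpbar1+/+ and Gpbar1–/– mice given TNBS alone or with test agent at 30 mg/kg; body weight change and CDAI followed over the colitis course; colon sections H&E stained (10× magnification); n = 5 per group.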

Mus musculus [9] = test: Antiinflammatory activity in Gpbar1 (+/+) TNBS-induced C57BL/6NCrl mouse model of colitis assessed as reduction in IL-6 mRNA expression at 30 mg/kg, po by RT-PCR analysis; format: functional, organism-based
Summary of the method: (§3)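 Gpbar1+/+ and Gpbar1–/– mice given TNBS alone or with test agent at 30 mg/kg; colon samples analysed by RT-PCR for relative mRNA of Il-1β, Il-6, Tnf-α, Il-10 and Gpbar1.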

Mus musculus [10] = test: Antiinflammatory activity in Gpbar1 (+/+) TNBS-induced C57BL/6NCrl mouse model of colitis assessed as reduction in IL-1beta mRNA expression at 30 mg/kg, po by RT-PCR analysis; format: functional, organism-based; summary of the method: as §3
Mus musculus [11] = test: Antiinflammatory activity in Gpbar1 (+/+) TNBS-induced C57BL/6NCrl mouse model of colitis assessed as reduction in TNFalpha mRNA expression at 30 mg/kg, po by RT-PCR analysis; format: functional, organism-based; summary of the method: as §3
Mus musculus [12] = test: Antiinflammatory activity in Gpbar1 (+/+) TNBS-induced C57BL/6NCrl mouse model of colitis assessed as increase in IL-10 mRNA expression at 30 mg/kg, po by RT-PCR analysis; format: functional, organism-based; summary of the method: as §3
Mus musculus [13] = test: Effect on IL-6 mRNA expression in Gpbar1 deficient TNBS-induced C57BL/6NCrl mouse model of colitis harboring assessed as reduction in IL-6 mRNA expression at 30 mg/kg, po by RT-PCR analysis; format: functional, organism-based; summary of the method: as §3
Mus musculus [14] = test: Effect on IL-1beta mRNA expression in Gpbar1 deficient TNBS-induced C57BL/6NCrl mouse model of colitis harboring […] expression at 30 mg/kg, po by RT-PCR analysis; format: functional, organism-based; summary of the method: as §3
Mus musculus [15] = test: Effect on TNFalpha mRNA expression in Gpbar1 deficient TNBS-induced C57BL/6NCrl mouse model of colitis harboring […] expression at 30 mg/kg, po by RT-PCR analysis; format: functional, organism-based; summary of the method: as §3
Mus musculus [16] = test: Effect on IL-10 mRNA expression in Gpbar1 deficient TNBS-induced C57BL/6NCrl mouse model of colitis harboring […] expression at 30 mg/kg, po by RT-PCR analysis; format: functional, organism-based; summary of the method: as §3
Mus musculus [17] = test: Anti-colitis activity in Gpbar1 (+/+) TNBS-induced C57BL/6NCrl mouse model of colitis assessed as effect on body weight loss at 30 mg/kg, po; format: functional, organism-based; summary of the method: as §2
Mus musculus [18] = test: Anti-colitis activity in Gpbar1 (+/+) TNBS-induced C57BL/6NCrl mouse model of colitis assessed as colon damage at 30 mg/kg, po by H and E staining analysis; format: functional, organism-based; summary of the method: as §2
Mus musculus [19] = test: Anti-colitis activity in Gpbar1 (-/-) TNBS-induced C57BL/6NCrl mouse model of colitis assessed as decrease in Clinical Disease activity index at 30 mg/kg, po; format: functional, organism-based; summary of the method: as §2
Mus musculus [20] = test: Anti-colitis activity in Gpbar1 (-/-) TNBS-induced C57BL/6NCrl mouse model of colitis assessed as effect on body weight loss at 30 mg/kg, po; format: functional, organism-based; summary of the method: as §2
Mus musculus [21] = test: Anti-colitis activity in Gpbar1 (-/-) TNBS-induced C57BL/6NCrl mouse model of colitis assessed as colon damage at 30 mg/kg, po by H and E staining analysis; format: functional, organism-based; summary of the method: as §2

CC[C@]1(O)C[C@H]2[C@@H]3CC[C@H]([C@H](C)CC#N)[C@@]3(C)CC[C@@H]2[C@@]2(C)CC[C@@H](O)C[C@@H]12
max activation [1]: 101%
max activation [2]: 12.3%
Selectivity Index (Homo sapiens): 8.2
solubility [3]: Soluble
Activity [4]: Active
Activity [5]: Active
Activity [6]: Active
Activity [7]: Active
Activity (Mus musculus [8]): Active
Activity (Mus musculus [9]): Active
Activity (Mus musculus [10]): Active
Activity (Mus musculus [11]): Active
Activity (Mus musculus [12]): Active
Activity (Mus musculus [13]): inactive
Activity (Mus musculus [14]): inactive
Activity (Mus musculus [15]): inactive
Activity (Mus musculus [16]): inactive
Activity (Mus musculus [17]): Active
Activity (Mus musculus [18]): Active
Activity (Mus musculus [19]): inactive
Activity (Mus musculus [20]): inactive
Activity (Mus musculus [21]): inactive
